Values joined by “and” are separate entries in the source; they are usually repeats but may differ in a detail not shown here. Equal entries are not always repeated.
How the values were obtained:
[1] = test system: auricular draining lymph nodes (dLNs); experiment: Draining lymph node phenotyping by flow cytometry after 28-day dermal exposure; format: in vivo, B6C3F1 mice; conditions: 28 days
In short: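 Female B6C3F1 mice (5/group) received 25 μl/ear daily to the dorsal ears in acetone. About 24 h after the last dose, tissues went into RPMI: both auricular dLNs, half spleen and one ear pinna. Single-cell suspensions were acquired on an LSR II, with populations gated per supplemental strategy and FMO gating controls. Results are mean ± SE, n=5, by one-way ANOVA.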

ear pinna [2] = experiment: Ear; format: in vivo, B6C3F1 mice; conditions: dermal, 28 days, mice affected of 5
In short: (§1)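 Female B6C3F1 mice (5/group) received 25 μl/ear on the dorsal ear surfaces daily, with acetone as vehicle. Tissues were formalin-fixed about 24 h after the last dose: liver remainder, half spleen, right kidney and half ear pinna. Sections were paraffin-embedded, cut at 5 μm and stained with H&E. A veterinary pathologist read them per STP guideline and graded 1 (minimal) to 5 (severe) by extent.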

kidney, spleen = experiment: Kidney and spleen histopathology after 28-day dermal exposure; format: in vivo, B6C3F1 mice; conditions: 1.25–5%, 28 days, data not shown
In short: as §1

[3] = PFAS concentration in pooled urine; format: in vivo, B6C3F1 mice; conditions: 5%, dermal, 28 days; 5 pooled samples
In short: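 Urine was caught in a weigh boat as it was excreted during CO2 euthanasia, about 24 h after the final daily ear dose (25 μl/ear, acetone vehicle; female B6C3F1 mice). The 5 mice per group were pooled, with variable volume. Samples underwent solid-phase extraction and LC/MS/MS, as linear isomer for short-chain analytes and linear plus branched for the comparator. Each group gave a single value without statistics.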

B6C3F1 mice = experiment: Serum chemistries after 28-day dermal exposure; format: in vivo; conditions: 28 days
In short: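 Female B6C3F1 mice received daily dorsal ear application (25 μl/ear, acetone vehicle). About 24 h after the last dose, blood was taken by cardiac puncture. Serum was separated by centrifugation and stored at −20 °C. ALKP, BUN, glucose and cholesterol were read on a Catalyst DX analyzer. Data are mean ± SE of 4–5 mice, ANOVA with Dunnett's; ALKP was also tested by linear regression (p < 0.05).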

ear pinna [4] = experiment: Skin; format: in vivo, B6C3F1 mice; conditions: dermal, 28 days
In short: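 Dosing was daily topical to both dorsal ears (25 μl/ear, acetone vehicle) in female B6C3F1 mice. Liver caudate lobe or half ear pinna was stored in RNAlater and homogenized in RLT buffer. RNA was isolated on RNeasy columns with DNase, and 1–2 μg was reverse-transcribed. TaqMan real-time PCR was read as 2−ΔΔCT vs vehicle, normalized to β-actin. Statistics: ANOVA/Dunnett's, or Kruskal-Wallis/Dunn's for unequal variance.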

O=C(O)C(F)(F)C(F)(F)C(F)(F)C(F)(F)F [PFPeA, perfluoropentanoic acid]
dLN B-cells cell number ([1]; 1.25%): 8.67 ± 0.72 × 10^5 | dLN B-cells frequency ([1]; 1.25%): 14.18 ± 0.59% | dLN CD4^+ cell number ([1]; 1.25%): 2.63 ± 0.27 × 10^6 | dLN CD4^+ frequency ([1]; 1.25%): 42.52 ± 0.79% | dLN CD8^+ cell number ([1]; 1.25%): 18.60 ± 0.18 × 10^5 | dLN CD8^+ frequency ([1]; 1.25%): 30.24 ± 0.44% | dLN CD11b+ cell number ([1]; 1.25%): 7.21 ± 1.61 × 10^4 | dLN CD11b+ frequency ([1]; 1.25%): 1.26 ± 0.29% | dLN CD86 B-cells ([1]; 1.25%): 1140.40 ± 46.06 MFI | dLN CD86 DCs ([1]; 1.25%): 42.60 ± 1.44 MFI x 10^2 | dLN Dendritic Cells cell number ([1]; 1.25%): 6.24 ± 0.42 × 10^4 | dLN Dendritic Cells frequency ([1]; 1.25%): 1.02 ± 0.03% | dLN Eosinophils cell number ([1]; 1.25%): 20.90 ± 7.02 × 10^2 | dLN MHCII B-cells ([1]; 1.25%): 105.00 ± 1.83 MFI × 10^2 | dLN NK cell number ([1]; 1.25%): 3.23 ± 0.30 × 10^4 | dLN NK frequency ([1]; 1.25%): 0.53 ± 0.03% | dLN Neutrophils cell number ([1]; 1.25%): 12.30 ± 1.75 × 10^2 | dLN Total Cellularity ([1]; 1.25%): 6.15 ± 0.57 × 10^6 | dLN B-cells cell number ([1]; 2.5%): 12.60 ± 2.36 × 10^5 | dLN B-cells frequency ([1]; 2.5%): 15.00 ± 0.92 % | dLN CD4^+ cell number ([1]; 2.5%): 3.34 ± 0.55 × 10^6 | dLN CD4^+ frequency ([1]; 2.5%): 39.54 ± 0.62 % | dLN CD8^+ cell number ([1]; 2.5%): 25.00 ± 3.80 × 10^5 | dLN CD8^+ frequency ([1]; 2.5%): 29.96 ± 0.86% | dLN CD11b+ cell number ([1]; 2.5%): 17.00 ± 4.33 × 10^4 | dLN CD11b+ frequency ([1]; 2.5%): 1.92 ± 0.19% | dLN CD86 B-cells ([1]; 2.5%): 1131.40 ± 96.26 MFI | dLN CD86 DCs ([1]; 2.5%): 40.30 ± 1.05 MFI x 10^2 | dLN Dendritic Cells cell number ([1]; 2.5%): 10.40 ± 1.31 × 10^4 | dLN Dendritic Cells frequency ([1]; 2.5%): 1.31 ± 0.15% | dLN Eosinophils cell number ([1]; 2.5%): 81.90 ± 15.70 × 10^2 | dLN MHCII B-cells ([1]; 2.5%): 115.00 ± 6.25 MFI × 10^2 | dLN NK cell number ([1]; 2.5%): 5.52 ± 0.71 × 10^4 | dLN NK frequency ([1]; 2.5%): 0.69 ± 0.07% | dLN Neutrophils cell number ([1]; 2.5%): 19.10 ± 3.38 × 10^2 | dLN Total Cellularity ([1]; 2.5%): 8.45 ± 1.43 × 10^6 | dLN B-cells cell number ([1]; 5%): 17.00 ± 1.58 × 10^5 | dLN B-cells frequency ([1]; 5%): 16.22 ± 0.70 % | dLN CD4^+ cell number ([1]; 5%): 3.99 ± 0.36 × 10^6 | dLN CD4^+ frequency ([1]; 5%): 38.02 ± 0.95 % | dLN CD8^+ cell number ([1]; 5%): 30.20 ± 0.23 × 10^5 | dLN CD8^+ frequency ([1]; 5%): 28.88 ± 0.40% | dLN CD11b+ cell number ([1]; 5%): 24.00 ± 3.48 × 10^4 | dLN CD11b+ frequency ([1]; 5%): 2.26 ± 0.17% | dLN CD86 B-cells ([1]; 5%): 1188.80 ± 47.41 MFI | dLN CD86 DCs ([1]; 5%): 36.80 ± 2.23 MFI x 10^2 | dLN Dendritic Cells cell number ([1]; 5%): 12.60 ± 1.09 × 10^4 | dLN Dendritic Cells frequency ([1]; 5%): 1.21 ± 0.08% | dLN Eosinophils cell number ([1]; 5%): 140.00 ± 23.00 × 10^2 | dLN MHCII B-cells ([1]; 5%): 126.00 ± 6.53 MFI × 10^2 | dLN NK cell number ([1]; 5%): 7.50 ± 0.56 × 10^4 | dLN NK frequency ([1]; 5%): 0.73 ± 0.05% | dLN Neutrophils cell number ([1]; 5%): 22.40 ± 5.58 × 10^2 | dLN Total Cellularity ([1]; 5%): 10.50 ± 0.93 × 10^6 | Ear: Degeneration/regeneration, cartilage, focal, Mild (incidence) (ear pinna [2]; 1.25%): 0 | Ear: Fibrosis, dermis, focal, Minimal (incidence) (ear pinna [2]; 1.25%): 0 | Ear: Hyperkeratosis, epidermis, focal, Mild (incidence) (ear pinna [2]; 1.25%): 0 | Ear: Hyperkeratosis, epidermis, focal, Minimal (incidence) (ear pinna [2]; 1.25%): 0 | Ear: Hyperplasia, epidermis, focal, Mild (incidence) (ear pinna [2]; 1.25%): 0 | Ear: Hyperplasia, epidermis, focal, Minimal (incidence) (ear pinna [2]; 1.25%): 0 | Ear: Inflammation, mixed cell, dermis, Minimal (incidence) (ear pinna [2]; 1.25%): 0 | Ear: Inflammation, mononuclear cell, dermis, Minimal (incidence) (ear pinna [2]; 1.25%): 0 | Ear: Necrosis, epidermis, multifocal, Minimal (incidence) (ear pinna [2]; 1.25%): 0 | Ear: Degeneration/regeneration, cartilage, focal, Mild (incidence) (ear pinna [2]; 2.5%): 0 | Ear: Fibrosis, dermis, focal, Minimal (incidence) (ear pinna [2]; 2.5%): 0 | Ear: Hyperkeratosis, epidermis, focal, Mild (incidence) (ear pinna [2]; 2.5%): 0 | Ear: Hyperkeratosis, epidermis, focal, Minimal (incidence) (ear pinna [2]; 2.5%): 0 | Ear: Hyperplasia, epidermis, focal, Mild (incidence) (ear pinna [2]; 2.5%): 0 | Ear: Hyperplasia, epidermis, focal, Minimal (incidence) (ear pinna [2]; 2.5%): 4/5 and 4 | Ear: Inflammation, mixed cell, dermis, Minimal (incidence) (ear pinna [2]; 2.5%): 2/5 and 2 | Ear: Inflammation, mononuclear cell, dermis, Minimal (incidence) (ear pinna [2]; 2.5%): 0 | Ear: Necrosis, epidermis, multifocal, Minimal (incidence) (ear pinna [2]; 2.5%): 0 | Ear: Degeneration/regeneration, cartilage, focal, Mild (incidence) (ear pinna [2]; 5%): 0 | Ear: Fibrosis, dermis, focal, Minimal (incidence) (ear pinna [2]; 5%): 4/5 and 4 | Ear: Hyperkeratosis, epidermis, focal, Mild (incidence) (ear pinna [2]; 5%): 0 | Ear: Hyperkeratosis, epidermis, focal, Minimal (incidence) (ear pinna [2]; 5%): 2/5 and 2 | Ear: Hyperplasia, epidermis, focal, Mild (incidence) (ear pinna [2]; 5%): 3/5 and 3 | Ear: Hyperplasia, epidermis, focal, Minimal (incidence) (ear pinna [2]; 5%): 2/5 and 2 | Ear: Inflammation, mixed cell, dermis, Minimal (incidence) (ear pinna [2]; 5%): 4/5 and 4 | Ear: Inflammation, mononuclear cell, dermis, Minimal (incidence) (ear pinna [2]; 5%): 0 | Ear: Necrosis, epidermis, multifocal, Minimal (incidence) (ear pinna [2]; 5%): 0 | microscopic observations in the kidney or the spleen (kidney, spleen): No PFPeA, PFHxA, or PFHpA-related microscopic observations | urine PFAS concentration [3]: 5600 µg/mL | serum cholesterol (B6C3F1 mice; 1.25%): decrease | serum urea nitrogen (BUN), decrease (B6C3F1 mice; 2.5%): 20% | serum glucose, increase compared to vehicle control (B6C3F1 mice; 5%): 30% | serum urea nitrogen (BUN), decrease (B6C3F1 mice; 5%): 22% | serum alanine aminotransferase (ALT) (B6C3F1 mice; any concentration, data not shown): No change | skin Krt10 gene expression (ear pinna [4]; 1.25%): increased | skin Pparγ gene expression (ear pinna [4]; 1.25%): decreased | skin Pparδ gene expression (ear pinna [4]; 1.25–5%): no changes | skin Krt10 gene expression (ear pinna [4]; 2.5%): increased | skin Pparγ gene expression (ear pinna [4]; 2.5%): decreased | skin Flg gene expression (ear pinna [4]; 5%): increased | skin Il6 gene expression, increase (ear pinna [4]; 5%): 2.5 fold | skin Krt10 gene expression (ear pinna [4]; 5%): increased | skin PPARα gene expression (ear pinna [4]; 5%): decreased | skin Pparγ gene expression (ear pinna [4]; 5%): decreased | skin S100a7a gene expression, increase (ear pinna [4]; 5%): 42.5 fold | skin Serpine1 gene expression, increase (ear pinna [4]; 5%): 3 fold | skin Tslp gene expression, increase (ear pinna [4]; 5%): 3 fold
